In brackets after ≈: the same amount, converted by molar mass. Values belong to the compound of their own block, whether it stands above or below them. Activity calls are given as the source filed them. The calls are words filed in the database; no cut-off is given here.
Tests used:
[1] = test system: NCI-H1703; assay: Antiproliferative activity against human NCI-H1703 cells expressing FASN assessed as growth inhibition at 25 uM after 72 hrs by MTS assay relative to control; type: functional; details: NCI-H1703, 72 h
In short: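 H1703 cells were treated with a single 25 µM concentration for 72 h. Viability was measured by MTS at 490 nm, with 0.1% DMSO and media-only correction, relative to untreated control. Mean ± SD of n = 3 independent determinations, unpaired t test against control.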

[2] = test system: NCI-H1650; assay: Antiproliferative activity against human NCI-H1650 cells expressing FASN assessed as reduction in cell viability after 72 hrs by MTS assay; type: functional, cell-based; details: NCI-H1650, 72 h
In short: (§1)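 ATCC-sourced cells. H1299, H1650, H1703 and PC-9 were grown in RPMI 1640 with 10% FBS. A549 was grown in high-glucose DMEM with 10% FBS and 1 mM pyruvate. SAEC was grown in BEGM. Cells were seeded at 3 × 10^3 per well (H1650 3.5 × 10^3) and left to attach overnight. Serial dilutions from DMSO stocks were added, 0.1% DMSO final, for 72 h at 37 °C, 5% CO2. Medium was replaced, MTS added, and A490 read after 2 h. IC50 was taken from % viability versus log concentration, 3 experiments.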

[3] = test system: NCI-H1703; assay: Antiproliferative activity against human NCI-H1703 cells expressing FASN assessed as reduction in cell viability after 72 hrs by MTS assay; type: functional, cell-based; details: NCI-H1703, 72 h; in short: as §1
[4] = test system: NCI-H1299; assay: Antiproliferative activity against human NCI-H1299 cells expressing FASN assessed as reduction in cell viability after 72 hrs by MTS assay; type: functional, cell-based; details: NCI-H1299, 72 h; in short: as §1
[5] = Kinetic solubility of the compound in universal buffer at pH 7.4 measured at 25 degC after 24 hrs by UV/Visible spectroscopic analysis; type: physicochemical; details: read-out: Kinetic_solubility
[6] = target: Fatty acid synthase (Homo sapiens) (UniProt P49327); assay: Inhibition of FASN in human PC9 cells harboring FASN expression and EGFR delE746-A750 mutant assessed as disruption of AKT/FASN positive feedback loop by measuring reduction in AKT expression at 100 uM after 48 hrs by Western immunoblot based densitometric assay relative to control; type: cell-based
Sequence of Fatty acid synthase (Homo sapiens) (P49327 whole entry, looked up): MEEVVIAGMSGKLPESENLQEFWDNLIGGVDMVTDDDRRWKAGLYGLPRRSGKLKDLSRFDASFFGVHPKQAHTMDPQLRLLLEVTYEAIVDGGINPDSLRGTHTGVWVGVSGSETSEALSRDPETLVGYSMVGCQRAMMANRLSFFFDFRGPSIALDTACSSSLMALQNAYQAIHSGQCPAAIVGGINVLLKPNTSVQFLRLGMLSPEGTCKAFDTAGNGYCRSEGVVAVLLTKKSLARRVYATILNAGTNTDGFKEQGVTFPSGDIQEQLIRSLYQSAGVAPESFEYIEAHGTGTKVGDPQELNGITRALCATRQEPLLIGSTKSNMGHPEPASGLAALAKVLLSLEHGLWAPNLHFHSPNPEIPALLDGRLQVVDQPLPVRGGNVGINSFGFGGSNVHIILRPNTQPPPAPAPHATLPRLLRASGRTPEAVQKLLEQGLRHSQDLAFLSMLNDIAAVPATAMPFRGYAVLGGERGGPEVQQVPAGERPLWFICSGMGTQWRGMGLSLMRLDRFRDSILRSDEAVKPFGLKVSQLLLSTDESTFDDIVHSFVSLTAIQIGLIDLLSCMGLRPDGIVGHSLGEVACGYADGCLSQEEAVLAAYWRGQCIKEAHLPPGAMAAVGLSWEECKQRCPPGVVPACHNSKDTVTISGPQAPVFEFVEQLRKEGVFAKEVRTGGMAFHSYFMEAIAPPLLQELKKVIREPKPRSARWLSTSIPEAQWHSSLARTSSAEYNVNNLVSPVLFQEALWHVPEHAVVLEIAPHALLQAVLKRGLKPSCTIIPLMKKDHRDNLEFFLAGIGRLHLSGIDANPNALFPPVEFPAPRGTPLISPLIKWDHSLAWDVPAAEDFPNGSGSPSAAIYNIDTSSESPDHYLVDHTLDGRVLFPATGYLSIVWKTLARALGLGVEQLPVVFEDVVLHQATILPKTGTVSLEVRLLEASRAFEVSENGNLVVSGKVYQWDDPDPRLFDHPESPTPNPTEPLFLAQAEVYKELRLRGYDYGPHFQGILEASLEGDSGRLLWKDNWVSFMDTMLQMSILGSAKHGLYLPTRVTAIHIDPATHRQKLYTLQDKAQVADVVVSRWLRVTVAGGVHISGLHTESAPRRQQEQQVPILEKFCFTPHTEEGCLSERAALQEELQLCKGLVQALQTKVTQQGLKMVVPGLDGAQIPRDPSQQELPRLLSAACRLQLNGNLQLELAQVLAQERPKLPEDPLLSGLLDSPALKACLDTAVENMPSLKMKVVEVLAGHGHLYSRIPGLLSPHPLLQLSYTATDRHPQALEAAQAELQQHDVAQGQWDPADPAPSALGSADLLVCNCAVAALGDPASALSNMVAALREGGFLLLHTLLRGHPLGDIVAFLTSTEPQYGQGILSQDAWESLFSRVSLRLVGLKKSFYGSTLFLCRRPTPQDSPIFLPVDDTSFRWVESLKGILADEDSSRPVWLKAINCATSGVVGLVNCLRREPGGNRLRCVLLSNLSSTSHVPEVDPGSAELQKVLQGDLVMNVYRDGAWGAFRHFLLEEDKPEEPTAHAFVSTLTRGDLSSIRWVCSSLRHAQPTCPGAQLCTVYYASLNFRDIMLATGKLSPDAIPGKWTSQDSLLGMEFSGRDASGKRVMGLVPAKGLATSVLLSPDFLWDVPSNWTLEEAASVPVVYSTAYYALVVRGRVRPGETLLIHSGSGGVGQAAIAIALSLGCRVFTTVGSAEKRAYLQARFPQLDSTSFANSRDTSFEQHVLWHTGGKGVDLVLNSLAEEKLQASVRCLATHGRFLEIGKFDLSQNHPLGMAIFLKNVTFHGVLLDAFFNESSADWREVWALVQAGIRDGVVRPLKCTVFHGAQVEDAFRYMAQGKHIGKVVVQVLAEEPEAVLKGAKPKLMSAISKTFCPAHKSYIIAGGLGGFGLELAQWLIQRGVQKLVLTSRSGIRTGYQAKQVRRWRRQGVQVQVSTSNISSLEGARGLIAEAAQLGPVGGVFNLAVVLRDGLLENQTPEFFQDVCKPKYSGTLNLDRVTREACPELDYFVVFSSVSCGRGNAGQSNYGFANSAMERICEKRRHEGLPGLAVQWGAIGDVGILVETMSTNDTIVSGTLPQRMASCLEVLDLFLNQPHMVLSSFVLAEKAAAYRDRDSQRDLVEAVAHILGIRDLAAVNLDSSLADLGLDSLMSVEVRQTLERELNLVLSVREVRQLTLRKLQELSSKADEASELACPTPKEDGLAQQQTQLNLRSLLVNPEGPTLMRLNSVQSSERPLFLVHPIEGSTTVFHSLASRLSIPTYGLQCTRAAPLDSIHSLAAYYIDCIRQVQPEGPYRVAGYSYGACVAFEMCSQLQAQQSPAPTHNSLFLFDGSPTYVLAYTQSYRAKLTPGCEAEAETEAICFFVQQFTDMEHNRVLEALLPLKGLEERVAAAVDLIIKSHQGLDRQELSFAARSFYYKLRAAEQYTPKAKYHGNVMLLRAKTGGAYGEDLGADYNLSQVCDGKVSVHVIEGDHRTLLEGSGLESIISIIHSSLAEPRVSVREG
In short: (§2)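 PC-9 or H1703 cells were seeded at 8 × 10^5 per 100 mm dish and treated for 48 h at 1 or 5 µM (or 5, 50 and 100 µM). RIPA lysates were BCA-quantified and run on 8% SDS-PAGE, then transferred to PVDF. Blots were probed for FASN, AKT, phospho-AKT S473 and GAPDH and detected by ECL. Bands were quantified by densitometry and normalised to vehicle control.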

[7] = target: Fatty acid synthase (Homo sapiens) (UniProt P49327); assay: Inhibition of FASN in human PC9 cells harboring FASN expression and EGFR delE746-A750 mutant assessed as disruption of AKT/FASN positive feedback loop by measuring reduction in phosphorylated AKT expression at 100 uM after 48 hrs by Western immunoblot based densitometric assay relative to control; type: cell-based; in short: as §2
[8] = target: Fatty acid synthase (Homo sapiens) (UniProt P49327); assay: Inhibition of FASN in human PC9 cells harboring FASN expression and EGFR delE746-A750 mutant assessed as disruption of AKT/FASN positive feedback loop by measuring reduction in AKT expression at 50 uM after 48 hrs by Western immunoblot based densitometric assay relative to control; type: cell-based; in short: as §2
[9] = target: Fatty acid synthase (Homo sapiens) (UniProt P49327); assay: Inhibition of FASN in human PC9 cells harboring FASN expression and EGFR delE746-A750 mutant assessed as disruption of AKT/FASN positive feedback loop by measuring decrease in FASN expression at 100 uM after 48 hrs by Western immunoblot based densitometric assay relative to control; type: cell-based; in short: as §2
[10] = target: Fatty acid synthase (Homo sapiens) (UniProt P49327); assay: Inhibition of FASN in human NCI-H1703 cells expressing FASN assessed as disruption of AKT/FASN positive feedback loop by measuring decrease in phosphorylated AKT expression at 5 uM after 48 hrs by Western immunoblot based densitometric assay relative to control; type: cell-based; in short: as §2
[11] = test system: PC-9; assay: Induction of apoptosis in human PC9 cells harboring FASN expression and EGFR delE746-A750 mutant assessed as cell death at 5 to 100 uM after 72 hrs by Annexin-V FITC/PI staining-based flow cytometry; type: functional
[12] = target: Fatty acid synthase (Homo sapiens) (UniProt P49327); assay: Inhibition of FASN in human PC9 cells harboring FASN expression and EGFR delE746-A750 mutant assessed as disruption of AKT/FASN positive feedback loop by measuring reduction in phosphorylated AKT expression at 5 uM after 48 hrs by Western immunoblot based densitometric assay relative to control; type: cell-based; in short: as §2
[13] = target: Fatty acid synthase (Homo sapiens) (UniProt P49327); assay: Inhibition of FASN in human NCI-H1703 cells expressing FASN assessed as disruption of AKT/FASN positive feedback loop by measuring decrease in FASN expression at 100 uM after 48 hrs by Western immunoblot based densitometric assay relative to control; type: cell-based; in short: as §2
[14] = target: Fatty acid synthase (Homo sapiens) (UniProt P49327); assay: Inhibition of FASN in human NCI-H1703 cells expressing FASN assessed as disruption of AKT/FASN positive feedback loop by measuring decrease in AKT expression at 5 uM after 48 hrs by Western immunoblot based densitometric assay relative to control; type: cell-based; in short: as §2
[15] = target: Fatty acid synthase (Homo sapiens) (UniProt P49327); assay: Inhibition of FASN in human PC9 cells harboring FASN expression and EGFR delE746-A750 mutant assessed as disruption of AKT/FASN positive feedback loop by measuring decrease in FASN expression at 50 uM after 48 hrs by Western immunoblot based densitometric assay relative to control; type: cell-based; in short: as §2
[16] = target: Fatty acid synthase (Homo sapiens) (UniProt P49327); assay: Inhibition of FASN in human NCI-H1703 cells expressing FASN assessed as disruption of AKT/FASN positive feedback loop by measuring decrease in FASN expression at 50 uM after 48 hrs by Western immunoblot based densitometric assay relative to control; type: cell-based; in short: as §2
[17] = target: Fatty acid synthase (Homo sapiens) (UniProt P49327); assay: Inhibition of FASN in human PC9 cells harboring FASN expression and EGFR delE746-A750 mutant assessed as disruption of AKT/FASN positive feedback loop by measuring reduction in AKT expression at 5 uM after 48 hrs by Western immunoblot based densitometric assay relative to control; type: cell-based; in short: as §2
[18] = target: Fatty acid synthase (Homo sapiens) (UniProt P49327); assay: Inhibition of FASN in human NCI-H1703 cells expressing FASN assessed as disruption of AKT/FASN positive feedback loop by measuring decrease in AKT expression at 100 uM after 48 hrs by Western immunoblot based densitometric assay relative to control; type: cell-based; in short: as §2
[19] = target: Fatty acid synthase (Homo sapiens) (UniProt P49327); assay: Inhibition of FASN in human PC9 cells harboring FASN expression and EGFR delE746-A750 mutant assessed as disruption of AKT/FASN positive feedback loop by measuring decrease in FASN expression at 5 uM after 48 hrs by Western immunoblot based densitometric assay relative to control; type: cell-based; in short: as §2
[20] = target: Fatty acid synthase (Homo sapiens) (UniProt P49327); assay: Inhibition of full length human FASN transfected in HeLa cell lysates at 10 uM using acetyl Co-A/malonyl Co-A as substrate preincubated with enzyme for 2 hrs followed by substrate addition measured after 10 mins in presence of NADPH by microplate reader analysis; type: subcellular; details: Lysate
In short: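 Human FASN was made by in vitro translation from a FASN plasmid. Lysate was diluted 3:7 in 100 mM potassium phosphate, pH 6.5, 1 mM EDTA. It was preincubated with compound (10 µM final) for 2 h at 37 °C. Buffer containing acetyl-CoA (55 µM) and NADPH (330 µM) was added, then the reaction was started with malonyl-CoA (500 µM stock). A340 was read at 0 and 10 min; triplicates.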

[21] = target: Fatty acid synthase (Homo sapiens) (UniProt P49327); assay: Inhibition of FASN in human NCI-H1703 cells expressing FASN assessed as disruption of AKT/FASN positive feedback loop by measuring decrease in FASN expression at 5 uM after 48 hrs by Western immunoblot based densitometric assay relative to control; type: cell-based; in short: as §2
[22] = target: Fatty acid synthase (Homo sapiens) (UniProt P49327); assay: Inhibition of FASN in human NCI-H1703 cells expressing FASN assessed as disruption of AKT/FASN positive feedback loop by measuring decrease in phosphorylated AKT expression at 50 uM after 48 hrs by Western immunoblot based densitometric assay relative to control; type: cell-based; in short: as §2
[23] = target: Fatty acid synthase (Homo sapiens) (UniProt P49327); assay: Inhibition of FASN in human PC9 cells harboring FASN expression and EGFR delE746-A750 mutant assessed as disruption of AKT/FASN positive feedback loop by measuring reduction in phosphorylated AKT expression at 50 uM after 48 hrs by Western immunoblot based densitometric assay relative to control; type: cell-based; in short: as §2
[24] = target: Fatty acid synthase (Homo sapiens) (UniProt P49327); assay: Inhibition of FASN in human NCI-H1703 cells expressing FASN assessed as disruption of AKT/FASN positive feedback loop by measuring decrease in AKT expression at 50 uM after 48 hrs by Western immunoblot based densitometric assay relative to control; type: cell-based; in short: as §2
[25] = target: Fatty acid synthase (Homo sapiens) (UniProt P49327); assay: Inhibition of FASN in human NCI-H1703 cells expressing FASN assessed as disruption of AKT/FASN positive feedback loop by measuring decrease in phosphorylated AKT expression at 100 uM after 48 hrs by Western immunoblot based densitometric assay relative to control; type: cell-based; in short: as §2
[26] = test system: NCI-H1703; assay: Induction of apoptosis in human NCI-H1703 cells expressing FASN assessed as cell death at 5 to 100 uM after 72 hrs by Annexin-V FITC staining/PI-based flow cytometry; type: functional

SMILES: COc1cc(C(=O)Oc2ccc(/C=C/c3ccccc3)cc2)cc(OC)c1OC
inhibition at 25 µM [1]: < 50%

SMILES: O=C(Oc1ccc(Cc2ccc(OC(=O)c3cc(O)c(O)c(O)c3)cc2)cc1)c1cc(O)c(O)c(O)c1
IC50 [2]: 49.7 µM
IC50 [3]: 6.2 µM
IC50 [4]: 8.6 µM
inhibition at 25 µM [1]: > 50%

SMILES: O=C(Oc1cccc2c1CCCC2OC(=O)c1cc(O)c(O)c(O)c1)c1cc(O)c(O)c(O)c1 (centres undefined)
IC50 [2]: 36 µM
IC50 [3]: 6.5 µM
IC50 [4]: 10.2 µM
inhibition at 25 µM [1]: > 50%

SMILES: O=C(Oc1cccc(/C=C/c2ccccc2)c1)c1cc(O)c(O)c(O)c1
inhibition at 25 µM [1]: < 50%

SMILES: O=C(Oc1ccc(-c2ccc(OC(=O)c3cc(O)c(O)c(O)c3)cc2)cc1)c1cc(O)c(O)c(O)c1
IC50 [2]: 7.4 µM
IC50 [3]: 5.8 µM
IC50 [4]: 4.2 µM
solubility kinetic at 24 h [5]: 0.4 µM (≈ 0.196 µg/mL)

SMILES: O=C(Oc1ccc(-c2cccc3ccccc23)cc1)c1cc(O)c(O)c(O)c1
inhibition at 25 µM [1]: < 50%

SMILES: O=C(Oc1ccccc1Cc1ccccc1OC(=O)c1cc(O)c(O)c(O)c1)c1cc(O)c(O)c(O)c1
IC50 [2]: 122 µM
IC50 [3]: 39.3 µM
IC50 [4]: 25.9 µM
inhibition at 25 µM [1]: > 50%

SMILES: COc1cc(C(=O)Oc2ccc(Cc3ccc(OC(=O)c4cc(OC)c(OC)c(OC)c4)cc3)cc2)cc(OC)c1OC
inhibition at 25 µM [1]: < 50%

More lines, main results first:

Ratio [6]: 0.98
Ratio [7]: 0.88
Ratio [8]: 1.01
Ratio [9]: 1.04
Ratio [10]: 0.97
Ratio [12]: 1.02
Ratio [13]: 1.05
Ratio [14]: 1.09
Ratio [15]: 1.01
Ratio [16]: 1.12
Ratio [17]: 0.99
Ratio [18]: 1
Ratio [19]: 0.99
inhibition [20]: inactive
Ratio [21]: 1.05
Ratio [22]: 0.82
Ratio [23]: 0.95
Ratio [24]: 0.99
Ratio [25]: 0.73
SMILES: COc1cc(C(=O)Oc2ccc(/C=C/c3cccc(OC(=O)c4cc(OC)c(OC)c(OC)c4)c3)cc2)cc(OC)c1OC
Activity [11]: inactive
Activity [26]: inactive
inhibition at 25 µM [1]: < 50%

IC50 [2]: 14.1 µM
IC50 [3]: 8.9 µM
IC50 [4]: 11 µM
SMILES: O=C(Oc1ccc(/C=C/c2cccc(OC(=O)c3ccc(O)c(O)c3)c2)cc1)c1ccc(O)c(O)c1
inhibition at 25 µM [1]: > 50%

IC50 [2]: 16 µM
IC50 [3]: 11.2 µM
IC50 [4]: 8.5 µM
SMILES: O=C(Oc1ccc(/C=C/c2ccccc2)cc1)c1cc(O)c(O)c(O)c1
inhibition at 25 µM [1]: > 50%

IC50 [2]: 40.2 µM
IC50 [3]: 17.2 µM
IC50 [4]: 37.2 µM
SMILES: O=C(Oc1ccc(/C=C/c2cccc(OC(=O)c3ccc(O)cc3)c2)cc1)c1ccc(O)cc1
inhibition at 25 µM [1]: > 50%
